# Test results as given in ChEMBL document CHEMBL1132354, “Novel antidiabetic and hypolipidemic agents. 5. Hydroxyl versus benzyloxy containing chroman derivatives” (J Med Chem, 1999).
# What was measured:
# [1] = test system: Mus musculus; experiment: The compound was tested for percent reduction in plasma triglyceride after 6 days of treatment at a dose of 100 mg/kg/day (oral gavage) in mice; type: functional
# In short: (§1)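 Male C57BL/KsJ-db/db mice, 8 weeks old, chow ad libitum, grouped by similar starting plasma glucose (n = 4–6 per group). Dosed orally by gavage in 0.5% CMC vehicle (10 mL/kg) daily for 6 days. Retro-orbital blood taken 1 h post-dose on days 0 and 6. Plasma glucose and triglyceride measured with kits. % reduction = {1−[(TT/OT)/(TC/OC)]}×100 versus vehicle controls, mean ± SE.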
# [2] = The Cmax value in female wistar rat at 100 mg/kg, p.o. dose; type: ADME, organism-based; parameters: dose 100 mg/kg, route oral; settings: in vivo, po
# In short: (§2)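 Wistar rats, 200–225 g, fasted 12 h with free access to water and fed 3 h after dosing. Single dose of 100 mg/kg p.o. given as a 0.5% CMC suspension. Retro-orbital blood, 0.4 mL, taken into heparinized tubes at several time points. Plasma drug measured by HPLC with fluorescence detection on a C18 column. Parameters from noncompartmental analysis, AUC by trapezoidal rule. Four rats per group, mean ± SD.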
# [3] = The Kel value in female wistar rat at 100 mg/kg, p.o. dose; type: ADME, organism-based; parameters: dose 100 mg/kg, route oral; settings: in vivo, po; in short: as §2
# [4] = The half life value in female wistar rat at 100 mg/kg, p.o. dose; type: ADME, organism-based; parameters: dose 100 mg/kg, route oral; settings: in vivo, po; in short: as §2
# [5] = biological target: T1, Peroxisome proliferator-activated receptor alpha (Homo sapiens) (UniProt Q07869); experiment: Fold activation against Peroxisome proliferator activated receptor alpha (50 uM)
# T1 sequence (whole entry): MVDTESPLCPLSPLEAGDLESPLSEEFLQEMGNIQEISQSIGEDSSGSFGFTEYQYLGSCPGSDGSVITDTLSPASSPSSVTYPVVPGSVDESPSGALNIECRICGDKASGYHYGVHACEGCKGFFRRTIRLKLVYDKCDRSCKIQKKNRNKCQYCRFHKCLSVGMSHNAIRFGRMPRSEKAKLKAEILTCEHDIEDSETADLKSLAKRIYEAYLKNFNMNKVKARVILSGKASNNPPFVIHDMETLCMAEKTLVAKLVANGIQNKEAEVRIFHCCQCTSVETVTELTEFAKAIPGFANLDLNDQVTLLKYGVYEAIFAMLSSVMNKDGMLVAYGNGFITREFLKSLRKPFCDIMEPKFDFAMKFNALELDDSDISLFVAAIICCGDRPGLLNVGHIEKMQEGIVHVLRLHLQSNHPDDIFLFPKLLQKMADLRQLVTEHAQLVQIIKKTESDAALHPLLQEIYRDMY
# In short: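 GAL4 fusion of human PPARα LBD (aa 167–468) with a GAL4-response-element luciferase reporter, transiently transfected into HEK-293 cells. Cells kept in DMEM with 10% delipidated serum, seeded 43 h post-transfection, then treated at 50 μM. DMSO (1:1000) served as blank. Luciferase read as fold activation over untreated cells. Mean of three to four experiments.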
# [6] = The Tmax value in female wistar rat at 100 mg/kg, p.o. dose; type: ADME, organism-based; parameters: dose 100 mg/kg, route oral; settings: in vivo, po; in short: as §2
# [7] = test system: Rattus norvegicus; experiment: The AUC(0-t)value in female wistar rat at 100 mg/kg, p.o. dose; type: ADME, organism-based; parameters: dose 100 mg/kg, route oral; unit not given here; settings: in vivo, po; in short: as §2
# [8] = test system: Mus musculus; experiment: The compound was tested for percent reduction in plasma glucose after 6 days of treatment at a dose of 100 mg/kg/day (oral gavage) in mice; type: functional; in short: as §1
# [9] = test system: Rattus norvegicus; experiment: The AUC(0-infinitive) value in female wistar rat at 100 mg/kg, p.o. dose; type: ADME, organism-based; parameters: time infinity, dose 100 mg/kg, route oral; unit not given here; settings: in vivo, po; in short: as §2
# [10] = test system: Mus musculus; experiment: The compound was tested for percent reduction in plasma glucose after 6 days of treatment at 30 mg/kg/day in mice; type: functional; in short: as §1
# [11] = test system: Mus musculus; experiment: The compound was tested for percent reduction in plasma triglyceride after 6 days of treatment at 30 mg/kg/day in mice; type: functional; in short: as §1
# [12] = The Cmax value in male wistar rat at 100 mg/kg, p.o. dose; type: ADME, organism-based; parameters: dose 100 mg/kg, route oral; settings: in vivo, po; in short: as §2
# [13] = The half life value in male wistar rat at 100 mg/kg, p.o. dose; type: ADME, organism-based; parameters: dose 100 mg/kg, route oral; settings: in vivo, po; in short: as §2
# [14] = test system: Mus musculus; experiment: The compound was tested for percent reduction in plasma glucose after 6 days of treatment at a dose of 100 mg/kg/day in mice; type: functional; in short: as §1
# [15] = The Tmax value in male wistar rat at 100 mg/kg, p.o. dose; type: ADME, organism-based; parameters: dose 100 mg/kg, route oral; settings: in vivo, po; in short: as §2
# [16] = test system: Rattus norvegicus; experiment: The AUC(0-t)value in male wistar rat at 100 mg/kg, p.o. dose; type: ADME, organism-based; parameters: dose 100 mg/kg, route oral; settings: in vivo, po; in short: as §2
# [17] = The Kel value in male wistar rat at 100 mg/kg, p.o. dose; type: ADME, organism-based; parameters: dose 100 mg/kg, route oral; settings: in vivo, po; in short: as §2
# [18] = test system: Mus musculus; experiment: The compound was tested for percent reduction in plasma triglyceride after 6 days of treatment at a dose of 100 mg/kg/day in mice; type: functional; in short: as §1
# [19] = test system: Rattus norvegicus; experiment: The AUC(0-infinitive) value in male wistar rat at 100 mg/kg, p.o. dose; type: ADME, organism-based; parameters: time infinity, dose 100 mg/kg, route oral; settings: in vivo, po; in short: as §2
# [20] = test system: Mus musculus; experiment: The compound was tested for percent reduction in plasma glucose after 6 days of treatment at a dose of 200 mg/kg/day (oral gavage) in mice; type: functional; in short: as §1
# [21] = test system: Mus musculus; experiment: The compound was tested for percent reduction in plasma triglyceride after 6 days of treatment at 100 mg/kg/day in mice; type: functional; in short: as §1
smiles,measurement,setting,value
Cc1c(C)c2c(c(C)c1O)CCC(C)(COc1ccc(/C=C3\SC(=O)NC3=O)cc1)O2 (configuration not stated),Reduction,[1],26%
same,Cmax,[2],680 ng/mL
same,k el,[3],6.94e-05 s⁻¹
same,half-life,[4],2.82 h
same,Fold activation,[5],0.58
same,Tmax,[6],1.75 h
same,AUC,[7],2.44
same,Reduction,[8],62%
same,AUC,[9],3.12
Cc1c(C)c2c(c(C)c1OCc1ccccc1)CCC(C)(CN1CCC[C@H]1COc1ccc(CC3SC(=O)NC3=O)cc1)O2.Cl (some centres not stated),Reduction,[10],12%
Cc1c(C)c2c(c(C)c1OCc1ccccc1)CCC(C)(CN1CCC[C@H]1COc1ccc(CC3SC(=O)[N-]C3=O)cc1)O2.[Na+] (some centres not stated),Reduction,[11],66%
same,Reduction,[10],36%
Cc1c(C)c2c(c(C)c1OCc1ccccc1)CCC(C)(COc1ccc(CC3SC(=O)NC3=O)cc1)O2 (configuration not stated),Cmax,[12],2170 ng/mL
same,Cmax,[2],1830 ng/mL
same,k el,[3],2.22e-05 s⁻¹
same,half-life,[4],9.27 h
same,half-life,[13],5.78 h
same,Reduction,[14],64%
same,Fold activation,[5],1.79
same,Tmax,[15],4.33 h
same,AUC,[16],14.26 µg/h/mL
same,k el,[17],3.33e-05 s⁻¹
same,Tmax,[6],3.33 h
same,Reduction,[18],34%
same,AUC,[19],21.02 µg/h/mL
same,AUC,[7],15.83
same,AUC,[9],29.76
Cc1c(C)c2c(c(C)c1O)CCC(C)(CN(C)CCOc1ccc(CC3SC(=O)NC3=O)cc1)O2 (configuration not stated),Reduction,[20],3%
Cc1c(C)c2c(c(C)c1OCc1ccccc1)CCC(C)(CN1CCC[C@H]1COc1ccc(CC3SC(=O)NC3=O)cc1)O2 (some centres not stated),Reduction,[10],23%
same,Reduction,[8],26%
Cc1c(C)c2c(c(C)c1OCc1ccccc1)CCC(C)(CN1CCC[C@@H](Oc3ccc(/C=C4\SC(=O)NC4=O)cc3)C1)O2 (some centres not stated),Reduction,[21],24%
same,Reduction,[8],5%
